Gli-Sufu antag: Gli-Sufu pathway antagonists, primary screen, luciferase luminescence, Sufu-KO-LIGHT cells, uHTS. hit rate 0.74% among 340,000. AID 588413, 2011. Sufu-KO-LIGHT fibroblasts, Gli luciferase reporter luminescence. inhibition, % at 5 µM;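 active means inhibition above about 55%, limit read from the data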;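 further: 0% = DMSO-treated cells and 100% = wells with medium but no cells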
GalR3 antagonist: GalR3 antagonists in HEK293 cells, primary screen, cell-based, fluorescence readout. Galanin receptor type 3 (Homo sapiens), O60755. HEK293 GalR3-CNG cAMP membrane potential fluorescence; galR3 body fused to GalR1 C-terminus. inhibition, % at 3 µM. hit rate 0.44% among 360,000;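 active means inhibition above the screen-wide average plus 3 SD, cut at about 13% in these data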;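 further: forskolin and galanin both at EC90 stimulate the cells; cAMP rise reported by CNG channel membrane potential dye signal; 0% = forskolin plus galanin with DMSO and 100% = forskolin alone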
697 NFkB inh: inhibitors of PMA/ionomycin-induced NF-kB reporter, 697 cells, primary screen, B-cell NF-kB inhibitor project, cell-based, luminescence, uHTS; 697 B-cell NF-kB luciferase reporter, 16 h; inhibition, % at 4 µM; hit rate 0.33% among 330,000; in the data active means inhibition above about 35%
Jurkat NFkB inh: inhibitors of induced NF-kB luciferase reporter, primary screen, TCR NF-kB activation inhibitor project, cell-based, luminescence, uHTS; inhibition, % at 4 µM; hit rate 0.53% among 330,000; Jurkat, PMA/ionomycin-induced NF-kB luciferase reporter; in the data active means inhibition above about 50%
NR2E3 ag-1: NR2E3 agonists in two-hybrid cells, primary screen, cell-based, luminescence, CHO-S, Gal4-NCOR/VP16-NR2E3. Photoreceptor-specific nuclear receptor (Homo sapiens), Q9Y5X4. luciferase. inhibition of corepressor binding, % at 3.98 µM. hit rate 0.35% among 360,000. AID 602229, 2012;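 active means inhibition above the mean of all tested compounds plus 3 SD, cut at about 70% in these data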;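 further: 0% = DMSO with NR2E3 transfected cells and 100% = cells lacking NR2E3 construct; higher means lower luciferase signal from less NR2E3 corepressor binding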
Target sequence (Q9Y5X4 whole entry, looked up, the tested form may be a part): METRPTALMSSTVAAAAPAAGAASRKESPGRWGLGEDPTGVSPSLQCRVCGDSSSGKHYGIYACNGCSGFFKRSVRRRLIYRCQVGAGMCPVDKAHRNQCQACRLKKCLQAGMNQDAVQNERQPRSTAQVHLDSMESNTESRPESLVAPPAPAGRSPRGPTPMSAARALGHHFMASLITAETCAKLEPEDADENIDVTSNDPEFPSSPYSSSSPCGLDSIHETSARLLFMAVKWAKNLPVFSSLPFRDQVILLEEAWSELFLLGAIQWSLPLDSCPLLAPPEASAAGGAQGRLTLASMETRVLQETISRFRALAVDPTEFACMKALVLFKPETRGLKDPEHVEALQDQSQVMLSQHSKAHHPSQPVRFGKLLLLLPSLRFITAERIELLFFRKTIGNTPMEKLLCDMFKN
NR2E3 ag-2: inhibitors of NR2E3-RetCOR corepressor binding, primary screen, NR2E3 agonist project, biochemical, TR-FRET, GST-NR2E3, biotin-RetCOR. Photoreceptor-specific nuclear receptor (Homo sapiens), Q9Y5X4. 1536-well. inhibition of corepressor binding, % at 4.78 µM. hit rate 0.12% among 320,000;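 active means percent inhibition above the cutoff of mean plus 3 SD of all tested compounds, set per screening campaign, cut at about 20% in these data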;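 further: 0% = DMSO wells and 100% = biotin wells as full block of FRET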
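Material – GST-tagged NR2E3 plus biotinylated RetCOR corepressor · Quantity – NR2E3 fusion 1.35 nM · Times – 5 h incubation at 4 °C · Medium – pH 7.5 Tris-based buffer · Technique – TR-FRET, Eu(K)-anti-GST donor, streptavidin-D2 acceptor, ex 340, em 617/671 nm · Benchmarks – high control biotin, low control 0.6% DMSO · Format – 1536-well plates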
697 NFkB conf: PMA/ionomycin-induced NF-kB reporter inhibitors, 697 retest, confirmation, B-cell NF-kB inhibitor project, cell-based, luminescence, single concentration; hit rate 35% among 2,000; 697 B-cell NF-kB luciferase, 16 h; AID 449746, 2010; inhibition, % at 4 µM; shares compounds with 697 NFkB inh; in the data active means inhibition mostly above about 28%, no sharp cut-off; inactive means mostly below about 22%
An asterisk follows results filed as active; x = no result given. Compounds with a hit are over-represented: about 1.8% of the library has one in this group of screens.

SMILES | Gli-Sufu antag | GalR3 antagonist | 697 NFkB inh | Jurkat NFkB inh | NR2E3 ag-1 | NR2E3 ag-2 | 697 NFkB conf
CC1CCN(C(=S)c2ccc(N(C)C)cc2)CC1 | -18 | -7 | -4 | 7 | -31 | -3 | x
Cc1cc(=O)[nH]c(N/N=C/c2c[nH]c3ccccc23)n1 | 4 | -7 | 36* | 4 | -19 | -5 | 7
CCCCCCCCN1C(=O)[C@@H](CC(=O)N2CCCC2)C[C@@]2(C(=O)OC)C1=C[C@H](C1CCCC1)O[C@@H]2C | x | -7 | x | x | x | x | x
O=C(Nc1ccc2ccccc2c1)C(c1ccccc1)C1CCCC1 (configuration not stated) | 14 | -4 | -258 | -9 | -6 | -3 | -220
COc1ccccc1N(/N=C1\Sc2ccccc2C1=O)C(C)=O | 34 | -1 | -391 | -98 | -16 | -2 | -331
CCCCN1C(=O)C(=O)NC[C@@H]1CCCCN | -13 | -5 | 3 | -5 | -36 | 0 | x
CCN1C(=O)Nc2cccc3cccc1c23 | 26 | 7 | 37* | -5 | -72 | -5 | 36*
Cc1nc2cc(-c3cccc(F)c3)nn2c(C)c1CCC(=O)NC(C)CCc1ccco1 (configuration not stated) | 26 | x | 42* | 24 | 0 | 6 | 37*
O=C(Nc1cccnc1)c1ccc(COc2ccccc2Br)o1 | 5 | -10 | 19 | 35 | -32 | 7 | x
O=C(Nc1nnc(SCC(=O)N2CCCC2)s1)C1CC(=O)N(c2ccccc2)C1 (configuration not stated) | 0 | -2 | -2 | 16 | 3 | 0 | x
CCOC(=O)C1=C(C(=O)OCC)C2N(Cc3ccc(C(F)(F)F)cc3)c3ccccc3[C@@]23C[C@@H](C(=O)OC)N(S(=O)(=O)c2ccccc2C)C3=N1 (some centres not stated) | x | 6 | x | x | x | x | x
CCCn1cnnc1CNC(=O)[C@@H](Cc1ccccc1)NC(=O)[C@H]1O[C@@H](n2ccc(=O)[nH]c2=O)[C@H](O)[C@@H]1O | x | -7 | x | x | x | x | x
Cc1cccc(-c2ncc(CN3CCN(C4CCCC4)C(CCO)C3)cn2)c1 (configuration not stated) | 13 | -1 | -22 | 1 | 8 | 2 | x
COc1ccccc1/C=C1\SC(=S)N(CCC(=O)NC2=NCCS2)C1=O | -1 | -3 | 35* | 0 | 19 | -3 | 48*
N#C/C(=N/Nc1ccc([N+](=O)[O-])cc1)C(=N)N1CCCCC1 | -109 | 4 | x | x | -125 | x | x
COc1cc(C(=O)O)ccc1OCC(=O)N1CCOCC1 | 1 | -6 | 40* | 1 | -13 | -2 | -7
O=C(O)C1CCN(C(=O)COc2ccc3c4c(c(=O)oc3c2)CCCC4)CC1 | -1 | 0 | 38* | 1 | -1 | 0 | 13
COc1ccc(/C=C2/SC(=S)N(CCC(=O)O)C2=O)cc1 | 27 | -2 | 74* | 45 | 15 | 1 | 75*
O=c1oc2ccccc2cc1-c1ccc(O)cc1 | -59 | -3 | -107 | -64 | -42 | -2 | x
CC(=C/c1ccccc1)/C=N/NC(=O)c1nnn(-c2nonc2N)c1CN1CCC(C)CC1 | 17 | -10 | -15 | 12 | -24 | 3 | x
Cc1ccc(C(=O)Nc2ncc3c(Cl)cccc3n2)cc1 | -88 | -7 | -256 | -77 | -87 | -3 | -263
COc1cc(CN(C2CCCCC2C)S(=O)(=O)c2ccc(S(=O)(=O)NC3CC3)cc2)cc(OC)c1OC (configuration not stated) | 15 | -3 | 36* | -7 | -2 | 0 | -1
CC(C)=CCc1c2c(c3occ(-c4ccc(O)c(O)c4)c(=O)c3c1O)C=CC(C)(C)O2 | 33 | -1 | x | x | -45 | x | x
C#CCN(Cc1ccco1)C(=O)c1nnc2c3ccccc3n(S(=O)(=O)c3ccc(C)cc3)c2n1 | x | -7 | x | x | x | x | x
